Structures are written as SMILES.

Assay [1] has as its system CCRF-CEM. In words: Cytotoxicity against human CCRF-CEM cells after 72 hrs by XTT assay. Type of assay: functional, cell-based. The method in brief:
(§1)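 CCRF-CEM leukemia cells and their taxol- or vinblastine-resistant sublines given compound for 72 h. XTT read-out: after phenazine methosulfate–XTT, 6 h at 37 °C, absorbance at 450 and 630 nm. IC50 from median-effect analysis of dose-effect data at six or seven concentrations.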

For assay [2], the system named is CCRF-CEM. In words: Cytotoxicity against taxol-resistant human CCRF-CEM cells after 72 hrs by XTT assay. Type of assay: functional, cell-based. The method in brief: as §1
The test system of assay [3] is CCRF-CEM. In words: Cytotoxicity against vinblastine-resistant human CCRF-CEM cells after 72 hrs by XTT assay. In kind it is functional, cell-based. A digest of the protocol:
as §1

Assay [4] deals with CCRF-CEM. In words: Selectivity ratio of IC50 for taxol-resistant human CCRF-CEM cells to IC50 for human CCRF-CEM cells. Type of assay: functional.
The test system of assay [5] is CCRF-CEM. In words: Selectivity ratio of IC50 for vinblastine-resistant human CCRF-CEM cells to IC50 for human CCRF-CEM cells. Type of assay: functional.
The nature of assay [6]: Cytotoxicity against human H1299 cells after 72 hrs by alamar blue assay. Type of assay: functional, cell-based. As to conditions: NCI-H1299, 72 h. The method in brief: (§2)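 H1299, PC3, CL1-0, CL1-5 and MCF-7 cells exposed to compound for 72 h. Alamar blue added, then 6 h at 37 °C; absorbance at 570 and 600 nm. IC50 from median-effect analysis of dose-effect data at six or seven concentrations.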

Assay [7] in a line: Cytotoxicity against human CL1-5 cells after 72 hrs by alamar blue assay. Type of assay: functional, cell-based. As to conditions: CL1-5, 72 h. The method in brief:
as §2

Assay [8] concerns PC-3. In words: Cytotoxicity against human PC3 cells after 72 hrs by alamar blue assay. The following applies: PC-3, 72 h. Type of assay: functional, cell-based. The method in brief: as §2
Assay [9] deals with HCT-116. In words: Cytotoxicity against human HCT116 cells after 72 hrs by SRB assay. As to conditions: HCT-116, 72 h. In kind it is functional, cell-based. A digest of the protocol: (§3)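 MX-1 breast and HCT-116 colon carcinoma cells exposed to compound for 72 h; growth measured by sulforhodamine B assay. IC50 from median-effect analysis of dose-effect data at six or seven concentrations.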

Assay [10] relates to MX1. In words: Cytotoxicity against human MX1 cells after 72 hrs by SRB assay. Type of assay: functional, cell-based. As to conditions: MX1, 72 h. The method in brief:
as §3

Assay [11] has as its system MCF7. In words: Cytotoxicity against human MCF7 cells after 72 hrs by alamar blue assay. The following applies: MCF7, 72 h. Type of assay: functional, cell-based. A digest of the protocol:
as §2

A short description of assay [12]: Cytotoxicity against human CL1-0 cells after 72 hrs by alamar blue assay. Type of assay: functional, cell-based. As to conditions: CL1-0, 72 h. A digest of the protocol:
as §2

For the compound `O=C(Nc1ccc(N(CCCl)CCCl)cc1)Nc1cccc(OCCN2CCCCC2)c1`, the IC50 in assay [1] was determined as 190 nM; in assay [2], 570 nM; in assay [3], 0.73 µM; in assay [6], 1.52 µM; in assay [7], 3.25 µM; in assay [8], 1130 nM. Besides, the 50% inhibitory concentration (IC50) in assay [9] amounted to 270 nM; in assay [10], 190 nM; in assay [11], 1820 nM; in [12] it was 2.73 µM. Besides, the “Ratio IC50” value in assay [4] amounted to 3; in assay [5], 3.8.

Take `Cl.O=C(Nc1ccc(C(=O)NCCN2CCCCC2)cc1)Nc1ccc(N(CCCl)CCCl)cc1`: the IC50 in assay [1] stood at 360 nM; in assay [2], 15000 nM; in [3], 24.3 µM; in [9], 910 nM; in assay [10], 4400 nM. Moreover, the entries for the “Ratio IC50” value in assay [4] and in assay [5] were 41.8 and 67.8, respectively.

On to `CN(C)CCNC(=O)c1ccc(NC(=O)Nc2ccc(N(CCCl)CCCl)cc2)cc1.Cl`, for which the IC50 was 230 nM in [1]; 4800 nM in assay [2]; 6.74 µM in assay [3]; 390 nM in assay [9]; 1090 nM in assay [10]. Besides, the “Ratio IC50” value came to 21.1 in [4] and 29.6 in assay [5].

For `Cl.O=C(Nc1ccc(N(CCCl)CCCl)cc1)Nc1cccc(C(=O)N2CCC(N3CCCCC3)CC2)c1`, the IC50 in [1] was 280 nM; in assay [2], 12200 nM; in assay [3] it was 20 µM; in assay [6], 11.5 µM; in [7] it was 8.09 µM; in assay [8] it was 3190 nM. The IC50 was 810 nM in assay [9], 2240 nM in assay [10], 3090 nM in assay [11] and 6.23 µM in [12]. For the same compound, the “Ratio IC50” value in assay [4] was found to be 43.5; in [5], 71.6.

Take `Cl.O=C(Nc1ccc(OCCN2CCCC2)cc1)Nc1ccc(N(CCCl)CCCl)cc1`: the IC50 was 140 nM in [1]; 1570 nM in assay [2]; 2.05 µM in assay [3]; 2.25 µM in [6]; 5.92 µM in assay [7]; 1780 nM in [8]. The IC50 in assay [9] was 700 nM; in [10] it was 490 nM; in assay [11] it was 1840 nM; in [12], 3.01 µM. Further, the results for the “Ratio IC50” value in [4] and in assay [5] were 11.5 and 15, respectively.

For the compound `CC(=O)O[C@H]1C(=O)[C@@]2(C)[C@H]([C@H](OC(=O)c3ccccc3)[C@]3(O)C[C@H](OC(=O)[C@H](O)[C@@H](NC(=O)c4ccccc4)c4ccccc4)C(C)=C1C3(C)C)[C@]1(OC(C)=O)CO[C@@H]1C[C@@H]2O` [PACLITAXEL], in assay [1], the midpoint of inhibition, the IC50, lay at 3 nM. For the same compound, the “Ratio IC50” value was 330 in [4] and 980 in assay [5].

With `CN(C)CCOc1ccc(NC(=O)Nc2ccc(N(CCCl)CCCl)cc2)cc1.Cl`, the IC50 in assay [1] was 100 nM; in assay [2], 1500 nM; in assay [3] it was 1.19 µM; in assay [6], 4.38 µM; in assay [7], 3.01 µM; in [8], 1670 nM. In addition, the IC50 was determined as 270 nM in assay [9], 280 nM in assay [10], 1250 nM in [11] and 4.07 µM in [12]. In addition, the “Ratio IC50” value in assay [4] is listed as 7.6; in assay [5], 6.02.

As for `CN(C)CCCNC(=O)c1cccc(NC(=O)Nc2ccc(N(CCCl)CCCl)cc2)c1.Cl`, the IC50 was 290 nM in assay [1]; 21200 nM in assay [2]; 44 µM in assay [3]; 850 nM in assay [9]; 2330 nM in assay [10]. Further, the “Ratio IC50” value in assay [4] is on record as 9.4; in assay [5], 151.8.

Take `CC[C@]1(O)C[C@@H]2CN(CCc3c([nH]c4ccccc34)[C@@](C(=O)OC)(c3cc4c(cc3OC)N(C)[C@H]3[C@@](O)(C(=O)OC)[C@H](OC(C)=O)[C@]5(CC)C=CCN6CC[C@]43[C@@H]65)C2)C1` [VINBLASTINE]: the results for the IC50 in [1] and in [2] were 0.7 nM and 80 nM, respectively. Further, the entries for the “Ratio IC50” value in assay [4] and in [5] were 106.2 and 679.5, respectively.

Consider `Cl.O=C(Nc1ccc(C(=O)NCCN2CCOCC2)cc1)Nc1ccc(N(CCCl)CCCl)cc1`, for which the IC50 in assay [1] came out at 730 nM; in assay [2] it was 19800 nM; in assay [3], 29.8 µM; in [9], 2740 nM; in assay [10] it was 3390 nM. The “Ratio IC50” value is 27.1 in assay [4] and 16.8 in [5].

In the case of `O=C(Nc1ccc(N(CCCl)CCCl)cc1)Nc1cccc(OCCN2CCCC2)c1`, the IC50 in [1] was 350 nM; in [2], 1200 nM; in assay [3], 4.2 µM. Moreover, the “Ratio IC50” value stood at 3.5 in [4] and 12.1 in [5].

As for `Cl.O=C(Nc1ccc(C(=O)NCCN2CCCC2)cc1)Nc1ccc(N(CCCl)CCCl)cc1`, the IC50 turned out to be 270 nM in assay [1]; 19700 nM in [2]; 30.8 µM in [3]; 360 nM in assay [9]; 2330 nM in assay [10]. The “Ratio IC50” value in assay [4] was determined as 71.8; in assay [5] it was 112.5.

As for `CN(C)CCOc1cccc(NC(=O)Nc2ccc(N(CCCl)CCCl)cc2)c1`, the IC50 in [1] was 1320 nM; in assay [2], 810 nM; in [3], 1.48 µM. Besides, the “Ratio IC50” value in [4] came to 0.6; in assay [5], 1.1.

Consider `Cl.O=C(Nc1ccc(N(CCCl)CCCl)cc1)Nc1cccc(C(=O)NCCN2CCOCC2)c1`, for which the IC50 in assay [1] amounted to 580 nM; in assay [2], 8160 nM; in assay [3], 16.3 µM; in assay [9], 1210 nM; in assay [10], 1450 nM. Further, the “Ratio IC50” value amounted to 14.1 in [4] and 28.1 in assay [5].

For `Cl.O=C(Nc1ccc(OCCN2CCOCC2)cc1)Nc1ccc(N(CCCl)CCCl)cc1`, the IC50 worked out at 350 nM in [1], 840 nM in [2] and 0.64 µM in assay [3]. For the same compound, the “Ratio IC50” value is reported as 2.4 in assay [4] and 1.8 in assay [5].

Turning to `Cl.O=C(Nc1ccc(N(CCCl)CCCl)cc1)Nc1cccc(C(=O)NCCN2CCCC2)c1`, the 50% inhibitory concentration (IC50) worked out at 340 nM in [1]; 25200 nM in assay [2]; 36.6 µM in assay [3]; 470 nM in [9]; 2170 nM in assay [10]. For the same compound, the “Ratio IC50” value in assay [4] is 73.7; in assay [5] it was 106.9.

With `O=C(Nc1ccc(N(CCCl)CCCl)cc1)Nc1cccc(OCCN2CCOCC2)c1`, the values for the IC50 in assay [1], in assay [2] and in assay [3] were 410 nM, 730 nM and 1.13 µM, respectively. Further, the “Ratio IC50” value in assay [4] was 1.8; in assay [5] it was 2.8.

As for `CN(C)CCCOc1cccc(NC(=O)Nc2ccc(N(CCCl)CCCl)cc2)c1`, the IC50 in [1] worked out at 320 nM; in assay [2], 2050 nM; in [3], 2.37 µM. In addition, the “Ratio IC50” value in assay [4] is reported as 6.4; in assay [5], 7.4.
